According to ChEMBL document CHEMBL1154044, “5-Nitro-2-furyl derivative actives against Trypanosoma cruzi: preliminary in vivo studies” (Eur J Med Chem, 2009):
Activity calls are given as the source filed them. No cut-off for these calls is given here.

Experiments:
[1] = test system: Mus musculus; assay: Toxicity in CD1 mouse assessed as glutamic-oxalacetate transaminase level at 300 mg/kg, ip after 3 days; format: organism-based; set-up: dose 300 mg/kg, route intraperitoneal; details: in vivo, 72 h
In short: (§1)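 Healthy female CD1 mice (5–7 per group) received a single oral dose of 450 mg/kg or an i.p. dose of 300 mg/kg, with vehicle controls. On day 3 they were sacrificed under ether anaesthesia. Blood was drawn from the subclavian artery and kept at 0 °C in EDTA or heparin. Leukocytes, haemoglobin, haematocrit, GPT and GOT were measured within 24 h and compared with normal ranges.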

[2] = test system: Mus musculus; assay: Toxicity in CD1 mouse intestine at 450 mg/kg, po after 3 days by histological study; format: organism-based; set-up: dose 450 mg/kg, route oral; details: in vivo, 72 h
In short: (§2)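 Healthy female CD1 mice (20–22 g), 5–7 per group, given a single oral (intragastric) or i.p. dose in saline:Tween 80 (4:1) vehicle. Sacrificed on day 3 after ether anaesthesia. Organs fixed in 10% aqueous formalin for histology. Scored against untreated animals from no change to +++ (many changes).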

[3] = test system: Mus musculus; assay: Toxicity in CD1 mouse heart at 300 mg/kg, ip after 3 days by histological study; format: organism-based; set-up: dose 300 mg/kg, route intraperitoneal; details: in vivo, 72 h; in short: as §2
[4] = test system: Mus musculus; assay: Toxicity in CD1 mouse assessed as survival at 300 mg/kg, ip after 3 days; format: organism-based; set-up: dose 300 mg/kg, route intraperitoneal; details: in vivo, 72 h
In short: (§3)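 Healthy 2-month-old female CD1 mice (20–22 g), groups of 5–7, given one oral dose by intragastric syringe or one i.p. injection. Compound suspended in saline:Tween 80 (4:1) with sonication just before dosing; vehicle-treated controls included. Weighed and observed daily over 3 days for skin, physical aspect, activity and faeces; survival recorded at day 3.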

[5] = test system: Mus musculus; assay: Toxicity in CD1 mouse assessed as survival at 450 mg/kg, po after 3 days; format: organism-based; set-up: dose 450 mg/kg, route oral; details: in vivo, 72 h; in short: as §3
[6] = test system: Mus musculus; assay: Toxicity in CD1 mouse intestine at 300 mg/kg, ip after 3 days by histological study; format: organism-based; set-up: dose 300 mg/kg, route intraperitoneal; details: in vivo, 72 h; in short: as §2
[7] = test system: Trypanosoma cruzi; assay: Antitrypanosomal activity against Trypanosoma cruzi infected in po dosed CD1 mouse assessed as prevention of inflammatory infiltrates in heart administered daily for 14 days measured on day 45; format: functional, organism-based
In short: (§4)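 T. cruzi, a Uruguayan patient isolate, was inoculated intradermally into 2-month-old female CD1 mice (20–22 g). Dosing began on day 15 after parasitaemia was observed. Drugs were suspended in saline:Tween 80 (4:1) and given by intragastric syringe once daily for 14 days, with untreated controls. On day 45 after treatment start, heart and muscle sections were scored by two independent observers for amastigotes and inflammatory infiltrates. Groups had 5–7 mice.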

[8] = test system: Mus musculus; assay: Toxicity in CD1 mouse assessed as haemoglobin level at 450 mg/kg, po after 3 days; format: organism-based; set-up: dose 450 mg/kg, route oral; details: in vivo, 72 h; in short: as §1
[9] = test system: Mus musculus; assay: Toxicity in CD1 mouse brain at 300 mg/kg, ip after 3 days by histological study; format: organism-based; set-up: dose 300 mg/kg, route intraperitoneal; details: in vivo, 72 h; in short: as §2
[10] = test system: Trypanosoma cruzi; assay: Antitrypanosomal activity against Trypanosoma cruzi infected in po dosed CD1 mouse assessed as prevention of amastigote nest in heart administered daily for 14 days measured on day 45; format: functional, organism-based; in short: as §4
[11] = test system: Mus musculus; assay: Toxicity in CD1 mouse assessed as increase in weight respect to day zero at 300 mg/kg, ip after 3 days; format: organism-based; set-up: dose 300 mg/kg, route intraperitoneal; details: in vivo, 72 h
In short: (§5)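 Healthy 2-month-old female CD1 mice (20–22 g, 5–7 per group) received one dose. Oral doses of 450 or 300 mg/kg were given by intragastric syringe; i.p. doses of 300 or 150 mg/kg by injection. Drugs were suspended in saline:Tween 80 (4:1), and a vehicle-only control was included. Mice were weighed and observed daily for 3 days. Weight change is expressed as percent relative to day zero.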

[12] = test system: Mus musculus; assay: Toxicity in CD1 mouse lung at 450 mg/kg, po after 3 days by histological study; format: organism-based; set-up: dose 450 mg/kg, route oral; details: in vivo, 72 h; in short: as §2
[13] = test system: Mus musculus; assay: Toxicity in CD1 mouse assessed as glutamic-oxalacetate transaminase level at 450 mg/kg, po after 3 days; format: organism-based; set-up: dose 450 mg/kg, route oral; details: in vivo, 72 h; in short: as §1
[14] = test system: Mus musculus; assay: Toxicity in CD1 mouse assessed as glutamic-pyruvate transaminase level at 450 mg/kg, po after 3 days; format: organism-based; set-up: dose 450 mg/kg, route oral; details: in vivo, 72 h; in short: as §1
[15] = test system: Mus musculus; assay: Toxicity in CD1 mouse assessed as hematocrite level at 300 mg/kg, ip after 3 days; format: organism-based; set-up: dose 300 mg/kg, route intraperitoneal; details: in vivo, 72 h; in short: as §1
[16] = test system: Mus musculus; assay: Toxicity in CD1 mouse assessed as hematocrite level at 450 mg/kg, po after 3 days; format: organism-based; set-up: dose 450 mg/kg, route oral; details: in vivo, 72 h; in short: as §1
[17] = test system: Trypanosoma cruzi; assay: Growth inhibition of Trypanosoma cruzi Tulahuen 2 epimastigote at 5 uM after 5 days; format: functional; set-up: Activity: scale not given: the % may be the effect or the level left
[18] = test system: Mus musculus; assay: Toxicity in CD1 mouse assessed as glutamic-pyruvate transaminase level at 300 mg/kg, ip after 3 days; format: organism-based; set-up: dose 300 mg/kg, route intraperitoneal; details: in vivo, 72 h; in short: as §1
[19] = test system: Mus musculus; assay: Toxicity in CD1 mouse kidney at 450 mg/kg, po after 3 days by histological study; format: organism-based; set-up: dose 450 mg/kg, route oral; details: in vivo, 72 h; in short: as §2
[20] = test system: Mus musculus; assay: Toxicity in CD1 mouse brain at 450 mg/kg, po after 3 days by histological study; format: organism-based; set-up: dose 450 mg/kg, route oral; details: in vivo, 72 h; in short: as §2
[21] = test system: Mus musculus; assay: Toxicity in CD1 mouse liver at 300 mg/kg, ip after 3 days by histological study; format: organism-based; set-up: dose 300 mg/kg, route intraperitoneal; details: in vivo, 72 h; in short: as §2
[22] = test system: Mus musculus; assay: Toxicity in CD1 mouse liver at 450 mg/kg, po after 3 days by histological study; format: organism-based; set-up: dose 450 mg/kg, route oral; details: in vivo, 72 h; in short: as §2
[23] = test system: Mus musculus; assay: Toxicity in CD1 mouse assessed as increase in weight respect to day zero at 450 mg/kg, po after 3 days; details: in vivo, 72 h
[24] = test system: Mus musculus; assay: Toxicity in CD1 mouse lung at 300 mg/kg, ip after 3 days by histological study; format: organism-based; set-up: dose 300 mg/kg, route intraperitoneal; details: in vivo, 72 h; in short: as §2
[25] = test system: Mus musculus; assay: Toxicity in CD1 mouse assessed as haemoglobin level at 300 mg/kg, ip after 3 days; format: organism-based; set-up: dose 300 mg/kg, route intraperitoneal; details: in vivo, 72 h; in short: as §1
[26] = test system: Mus musculus; assay: Toxicity in CD1 mouse heart at 450 mg/kg, po after 3 days by histological study; format: organism-based; set-up: dose 450 mg/kg, route oral; details: in vivo, 72 h; in short: as §2
[27] = test system: Mus musculus; assay: Toxicity in CD1 mouse kidney at 300 mg/kg, ip after 3 days by histological study; format: organism-based; set-up: dose 300 mg/kg, route intraperitoneal; details: in vivo, 72 h; in short: as §2
[28] = test system: Mus musculus; assay: Toxicity in CD1 mouse assessed as leukocyte level at 300 mg/kg, ip after 3 days; format: organism-based; set-up: dose 300 mg/kg, route intraperitoneal; details: in vivo, 72 h; in short: as §1
[29] = test system: Mus musculus; assay: Toxicity in CD1 mouse assessed as leukocyte level at 450 mg/kg, po after 3 days; format: organism-based; set-up: dose 450 mg/kg, route oral; details: in vivo, 72 h; in short: as §1
[30] = test system: Mus musculus; assay: Toxicity in CD1 mouse assessed as decrease in weight respect to day zero at 450 mg/kg, po after 3 days; format: organism-based; set-up: dose 450 mg/kg, route oral; scale not given: the % may be the effect or the level left; details: in vivo, 72 h; in short: as §5

SMILES | Activity [2] | Activity [3] | Activity [6] | Activity [8] | Activity [9] | Activity [11] | Activity [12] | Activity [13] | Activity [14] | Activity [15] | Activity [16] | Activity [17] | Activity [19] | Activity [20] | Activity [21] | Activity [22] | Activity [24] | Activity [25] | Activity [26] | Activity [27] | also measured
CCCCCCOC(=O)N/N=C/C=C/c1ccc([N+](=O)[O-])o1 | Non-toxic | Non-toxic | Non-toxic | 13.5 g/dL | Non-toxic | 2% | Non-toxic | 164 IU/L | 42 IU/L | 22.9% | 42.1% | 86% | Toxic | Non-toxic | Toxic | Toxic | Non-toxic | 12 g/dL | Non-toxic | Non-toxic | Activity [1]: 172 IU/L; Activity [4]: Non-toxic; Activity [5]: Non-toxic; Activity [7]: Active; Activity [10]: Active; Activity [18]: 33 IU/L; Activity [23]: 2%; Activity [28]: 5300 µL⁻¹; Activity [29]: 6600 µL⁻¹
CCCCCCCCOC(=O)N/N=C/c1ccc([N+](=O)[O-])o1 | Non-toxic | Non-toxic | Non-toxic | 11.9 g/dL | Non-toxic | 4% | Non-toxic | 119 IU/L | 30 IU/L | 43.6% | 36.4% | 84% | Non-toxic | Non-toxic | Toxic | Toxic | Non-toxic | 13.8 g/dL | Non-toxic | Non-toxic | Activity [30]: 11%; Activity [28]: 5300 µL⁻¹; Activity [29]: 6600 µL⁻¹
